Calls of active or inactive are those of the source. The calls are words filed in the database; no cut-off is given here.
Experiments:
[1] = system: U-937; assay: Cytotoxicity against human U937 cells expressing p53 mutant after 48 hrs by SRB assay; assay type: functional, cell-based; conditions: U-937, 48 h
[2] = system: HT-29; assay: Reduction in topoisomerase 1 expression in human HT-29 cells by immunocytochemistry; assay type: functional, cell-based
Outline: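 HT-29 and SKOV-3 cells were grown on slides and treated with compound at several concentrations, with an untreated control. Cells were fixed and permeabilised, and endogenous peroxidase was quenched with 0.3% H2O2/methanol. After blocking with 10% goat serum, slides were stained with anti-Top I (1:100, 10 h), then biotinylated secondary and avidin-biotin-HRP, and developed with DAB.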

[3] = system: HT-29; assay: Cytotoxicity against human HT-29 cells expressing p53 mutant after 48 hrs by SRB assay; assay type: functional, cell-based; conditions: HT-29, 48 h
Outline: (§1)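 Cell lines came from CCRC, Taiwan. Cells were seeded at about 5 × 10^3 per well and left overnight. They were then given serum-free medium containing 0-10 μM compound (0.08-10 μM serial dilutions) for 48 h at 37 °C. Cells were fixed with TCA (10% final), stained with SRB (0.4% final), and the dye was dissolved in 10 mM Tris with A515 read. IC50 was taken from a fitted log concentration-response curve.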

[4] = system: AGS; assay: Cytotoxicity against human AGS cells expressing wild type p53 after 48 hrs by SRB assay; assay type: functional, cell-based; outline: as §1
[5] = system: A2780; assay: Cytotoxicity against human A2780 cells after 48 hrs by MTT assay; assay type: functional, cell-based; conditions: A2780, 48 h
[6] = system: HT-29; assay: Induction of apoptosis in human HT-29 cells assessed as morphological changes at 0.25 ug/mL after 24 hrs by immunostaining; assay type: functional, cell-based
Outline: (§2)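 SKOV3 and HT-29 cells were treated with 0.25 or 5 μg/mL for 24 h. Cell morphology was assessed by microscopy after fixation in 4% formaldehyde and Hoechst 33342 staining (10 μg/mL), against an untreated control.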

[7] = system: HT-29; assay: Cell cycle distribution in human HT-29 cells assessed as accumulation at S phase upto 10 uM by flow cytometry; assay type: functional
Outline: (§3)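 HT-29 cells were exposed to vehicle or 1, 5 or 10 μM compound for 6, 12, 24 or 48 h. Floating and attached cells were collected, fixed in 70% ethanol and treated with 0.1% Triton X-100. They were stained with PI at 50 μg/mL plus RNaseA at 50 μg/mL for 30 min at room temperature in the dark. FL2 DNA content was read on 10000 cells by flow cytometry. The sub-G1 fraction was taken as apoptotic.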

[8] = system: HeLa; assay: Cytotoxicity against p53-deficient human HeLa cells after 48 hrs by SRB assay; assay type: functional, cell-based; outline: as §1
[9] = system: SK-OV-3; assay: Induction of apoptosis in human SKOV3 cells assessed as apoptotic cells at 10 ug/mL after 24 hrs by annexin V/propidium iodide-based flow cytometry; assay type: functional
Outline: (§4)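 SKOV-3 or HT-29 cells (1-5 × 10^6 cells/mL) were incubated with 0, 5 or 10 μg/mL compound for 24 h. They were then washed and stained with EGFP-Annexin V/PI and analysed immediately by flow cytometry. Annexin V+/PI− cells were scored as apoptotic; PI-permeant cells were scored as necrotic.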

[10] = system: HT-29; assay: Induction of apoptosis in human HT-29 cells assessed as morphological changes at 5 ug/mL after 24 hrs by immunostaining; assay type: functional, cell-based; outline: as §2
[11] = system: HT-29; assay: Induction of apoptosis in human HT-29 cells assessed as increase in accumulation at sub-G1 phase at 1 uM after 48 hrs by flow cytometry; assay type: functional; outline: as §3
[12] = system: HT-29; assay: Induction of apoptosis in human HT-29 cells assessed as apoptotic cells at 5 ug/mL after 24 hrs by annexin V/propidium iodide-based flow cytometry; assay type: functional; outline: as §4
[13] = target: T1, DNA topoisomerase 1 (Homo sapiens) (UniProt P11387); assay: Inhibition of DNA topoisomerase 1-mediated supercoiled Escherichia coli pBR322 DNA relaxation upto 25 uM after 30 mins
T1 sequence (whole entry): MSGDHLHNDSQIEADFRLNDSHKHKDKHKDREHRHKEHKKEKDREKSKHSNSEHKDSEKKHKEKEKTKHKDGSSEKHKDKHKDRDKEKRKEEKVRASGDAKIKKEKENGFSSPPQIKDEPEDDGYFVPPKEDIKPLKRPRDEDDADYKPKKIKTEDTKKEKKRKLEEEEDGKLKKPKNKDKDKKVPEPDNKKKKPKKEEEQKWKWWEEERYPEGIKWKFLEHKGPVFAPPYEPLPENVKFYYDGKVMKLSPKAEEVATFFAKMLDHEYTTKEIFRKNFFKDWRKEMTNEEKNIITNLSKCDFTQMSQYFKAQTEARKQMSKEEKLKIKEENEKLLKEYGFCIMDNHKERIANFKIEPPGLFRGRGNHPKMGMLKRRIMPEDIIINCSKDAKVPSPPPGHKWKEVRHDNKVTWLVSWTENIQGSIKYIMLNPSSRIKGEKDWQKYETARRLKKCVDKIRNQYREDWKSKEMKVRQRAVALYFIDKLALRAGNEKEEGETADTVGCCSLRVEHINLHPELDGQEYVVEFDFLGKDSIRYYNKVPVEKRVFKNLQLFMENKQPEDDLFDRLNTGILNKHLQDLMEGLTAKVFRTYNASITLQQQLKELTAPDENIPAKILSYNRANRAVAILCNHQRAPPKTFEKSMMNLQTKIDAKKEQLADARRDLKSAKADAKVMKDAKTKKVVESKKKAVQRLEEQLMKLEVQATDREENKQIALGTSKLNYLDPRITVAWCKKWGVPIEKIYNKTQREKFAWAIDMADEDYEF

[14] = system: KB; assay: Cytotoxicity against human KB cells after 48 hrs by MTT assay; assay type: functional, cell-based
[15] = system: K562; assay: Cytotoxicity against p53-deficient human K562 cells after 48 hrs by SRB assay; assay type: functional, cell-based; conditions: K562, 48 h
[16] = system: Bel-7402; assay: Cytotoxicity against human Bel7402 cells after 48 hrs by MTT assay; assay type: functional, cell-based; conditions: Bel-7402, 48 h
[17] = target: T1, DNA topoisomerase 1 (Homo sapiens); assay: Induction of human recombinant topoisomerase 1-mediated cleavage of 32P-labeled linearized pRYG plasmid DNA at 2.5 uM after 30 mins by agarose gel electrophoresis
Outline: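 Recombinant human Top I was incubated with HindIII-linearised pRYG plasmid, 3'-end-labelled with [α-32P]dCTP by Klenow fill-in (about 100000 cpm per reaction). Reactions were stopped with SDS and proteinase K at 45 °C, alkali-denatured, run on a 1% agarose gel and autoradiographed.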

[18] = system: Mus musculus; assay: Toxicity in athymic BALB/c nude mouse xenografted with human HT-29 cells assessed as change in body weight at 75 mg/kg, ip for 10 days measured after 30 days; assay type: organism-based; set-up: dose 75 mg/kg, route intraperitoneal; conditions: in vivo, 720 h
Outline: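 Nude mouse HT-29 xenograft model as above: female athymic BALB/c, 18-22 g, n=6 per group. Dosing was i.p. daily in 400 μL for 10 consecutive days at 75 or 150 mg/kg, with saline controls. Body weight and tumour volume were recorded every 4 days, and the study ended on day 30. Weights were compared with controls by Student's t test.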

With CCn1cc(-c2nc3ccc([N+](=O)[O-])cc3o2)c(=O)c2cc(F)c(N3CCNC(C)C3)c(F)c21 (stereo unspecified) the IC50 [1] was 1400 nM, the Activity [2] was “Dose-dependent effect” and the GI50 [3] was 1000 nM. The IC50 [3] was 5500 nM, the GI50 [4] was 700 nM and the IC50 [4] was 3500 nM. For the same compound, the IC50 [5] was 200 nM, the Activity [6] was “Active” and the Activity [7] was 5%. The GI50 [8] was 1100 nM, the IC50 [8] was 2400 nM and the Activity [9] was 13.6%. The Activity [10] was “Active”, the Activity [11] was 35.5% and the Activity [12] was 23.5%. The inhibition [13] was “inactive”, the IC50 [14] was 600 nM and the IC50 [15] was 4600 nM. For the same compound, the IC50 [16] was 200 nM, the Activity [17] was “Active” and the Activity [18] was “Non-toxic”.
